# Assay results as given in the M2OR odorant receptor database.
# Columns and labels:
# Conditions in all cases: stereoisomer not certain
# UniProt Q920P1 = molecular target: T1, UniProt Q920P1
# T1 sequence (whole entry): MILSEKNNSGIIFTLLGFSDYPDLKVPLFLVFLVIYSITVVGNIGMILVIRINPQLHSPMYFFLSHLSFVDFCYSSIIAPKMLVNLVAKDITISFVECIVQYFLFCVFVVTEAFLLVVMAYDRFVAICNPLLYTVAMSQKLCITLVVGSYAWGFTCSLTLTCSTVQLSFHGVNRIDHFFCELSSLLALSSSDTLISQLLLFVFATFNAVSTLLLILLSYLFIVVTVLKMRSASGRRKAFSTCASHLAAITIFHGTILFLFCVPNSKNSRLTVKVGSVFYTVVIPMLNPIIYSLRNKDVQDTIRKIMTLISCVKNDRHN
# How it was run: (§1)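 Assay methods differ from source to source, frequently being transient luciferase assays in mammalian cell lines. For each receptor–molecule pair, the label responsive (active) applies when the original authors judged the measured signal statistically different from baseline, and non-responsive (inactive) applies otherwise.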
# UniProt Q8VGZ2 = molecular target: T2, UniProt Q8VGZ2
# T2 sequence (whole entry): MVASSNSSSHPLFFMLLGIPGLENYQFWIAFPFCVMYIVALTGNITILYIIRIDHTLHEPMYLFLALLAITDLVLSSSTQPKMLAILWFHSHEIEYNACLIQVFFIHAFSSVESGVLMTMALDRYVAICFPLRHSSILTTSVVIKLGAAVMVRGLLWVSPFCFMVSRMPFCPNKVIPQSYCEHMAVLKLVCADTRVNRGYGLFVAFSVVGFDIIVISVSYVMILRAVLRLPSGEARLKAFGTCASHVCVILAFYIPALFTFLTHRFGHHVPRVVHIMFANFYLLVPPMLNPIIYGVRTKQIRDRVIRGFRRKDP
# How it was run: as §1
# UniProt Q8VGZ7 = molecular target: T3, UniProt Q8VGZ7
# T3 sequence (whole entry): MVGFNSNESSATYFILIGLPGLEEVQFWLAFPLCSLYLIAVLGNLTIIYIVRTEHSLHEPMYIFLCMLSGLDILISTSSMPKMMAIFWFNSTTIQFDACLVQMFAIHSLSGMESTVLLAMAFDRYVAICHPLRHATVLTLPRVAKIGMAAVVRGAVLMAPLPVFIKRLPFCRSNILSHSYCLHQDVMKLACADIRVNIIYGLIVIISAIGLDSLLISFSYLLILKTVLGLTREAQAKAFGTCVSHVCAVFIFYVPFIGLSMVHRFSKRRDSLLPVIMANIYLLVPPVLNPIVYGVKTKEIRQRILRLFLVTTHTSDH
# How it was run: as §1
# UniProt Q8VH16 = molecular target: T4, UniProt Q8VH16
# T4 sequence (whole entry): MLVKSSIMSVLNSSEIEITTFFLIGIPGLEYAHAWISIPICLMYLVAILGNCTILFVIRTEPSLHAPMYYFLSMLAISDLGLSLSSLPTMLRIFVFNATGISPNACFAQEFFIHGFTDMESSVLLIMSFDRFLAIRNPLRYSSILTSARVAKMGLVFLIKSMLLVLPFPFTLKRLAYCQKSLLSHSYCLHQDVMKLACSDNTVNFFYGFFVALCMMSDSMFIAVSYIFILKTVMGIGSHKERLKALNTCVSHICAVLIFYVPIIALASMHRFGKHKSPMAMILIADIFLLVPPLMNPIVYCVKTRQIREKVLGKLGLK
# How it was run: as §1
# UniProt Q8VH20 = molecular target: T5, UniProt Q8VH20
# T5 sequence (whole entry): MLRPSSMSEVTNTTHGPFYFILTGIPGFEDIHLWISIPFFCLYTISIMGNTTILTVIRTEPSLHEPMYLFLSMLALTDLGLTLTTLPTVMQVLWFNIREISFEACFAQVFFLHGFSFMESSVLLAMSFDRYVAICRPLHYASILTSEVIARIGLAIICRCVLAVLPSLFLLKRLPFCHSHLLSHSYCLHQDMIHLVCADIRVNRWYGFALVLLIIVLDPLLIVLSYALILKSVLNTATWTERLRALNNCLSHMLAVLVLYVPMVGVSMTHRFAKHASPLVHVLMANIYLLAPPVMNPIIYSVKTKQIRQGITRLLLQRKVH
# How it was run: as §1
# UniProt Q8VH21 = molecular target: T6, UniProt Q8VH21
# T6 sequence (whole entry): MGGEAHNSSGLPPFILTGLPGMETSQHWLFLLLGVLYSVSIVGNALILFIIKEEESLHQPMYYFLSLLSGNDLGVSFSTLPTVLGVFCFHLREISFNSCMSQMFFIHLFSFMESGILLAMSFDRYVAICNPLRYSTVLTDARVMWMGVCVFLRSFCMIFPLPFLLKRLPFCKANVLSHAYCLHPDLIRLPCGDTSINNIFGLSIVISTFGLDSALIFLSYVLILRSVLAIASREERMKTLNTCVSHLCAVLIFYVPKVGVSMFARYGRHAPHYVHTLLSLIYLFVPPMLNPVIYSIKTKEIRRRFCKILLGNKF
# How it was run: as §1
# UniProt Q8VH18 = molecular target: T7, UniProt Q8VH18
# T7 sequence (whole entry): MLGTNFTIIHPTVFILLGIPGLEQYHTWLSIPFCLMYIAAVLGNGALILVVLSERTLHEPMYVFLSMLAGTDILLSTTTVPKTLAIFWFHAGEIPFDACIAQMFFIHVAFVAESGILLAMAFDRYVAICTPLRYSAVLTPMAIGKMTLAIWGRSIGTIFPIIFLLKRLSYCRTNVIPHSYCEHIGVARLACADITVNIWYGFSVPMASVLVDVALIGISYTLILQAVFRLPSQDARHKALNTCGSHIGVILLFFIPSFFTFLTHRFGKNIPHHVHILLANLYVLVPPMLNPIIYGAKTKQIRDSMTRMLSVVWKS
# How it was run: as §1
SMILES,odorant receptor agonist call (UniProt Q920P1),odorant receptor agonist call (UniProt Q8VGZ2),odorant receptor agonist call (UniProt Q8VGZ7),odorant receptor agonist call (UniProt Q8VH16),odorant receptor agonist call (UniProt Q8VH20),odorant receptor agonist call (UniProt Q8VH21),odorant receptor agonist call (UniProt Q8VH18)
CCc1ccc(O)c(OC)c1,inactive,,,,,,
OCCc1ccccc1,,inactive,inactive,inactive,inactive,inactive,
CCCCCC(C=O)=Cc1ccccc1,,inactive,inactive,inactive,inactive,inactive,
Cc1occc1SSc1ccoc1C,,inactive,inactive,inactive,inactive,inactive,
COc1nccnc1C,,inactive,inactive,inactive,inactive,inactive,
c1ccc2ncccc2c1,,inactive,inactive,inactive,inactive,inactive,
C1CCOC1,,inactive,inactive,inactive,inactive,inactive,
CC(CC=O)CCCC(C)(C)O (stereo not drawn),,inactive,inactive,inactive,inactive,inactive,
C=CC(=C)CCC=C(C)CCC=C(C)C,,inactive,inactive,inactive,inactive,inactive,
CCCCCOC(=O)CCC,,inactive,inactive,inactive,inactive,inactive,
CCc1nccnc1CC,,inactive,inactive,inactive,inactive,inactive,
CCC=CCCCCC=O,,inactive,inactive,inactive,active,inactive,
CC1(C)CC(=O)CC(=O)C1,,inactive,inactive,inactive,inactive,inactive,
COc1cc(C=O)cc(OC)c1O,inactive,,,,,,
CCCCCCCCC=CC=O,,inactive,inactive,inactive,inactive,inactive,
CCCCOC(=O)CCC,,,,,,,inactive
COc1nccnc1C(C)C,,inactive,inactive,inactive,inactive,inactive,
CC(C)CCN,,inactive,inactive,inactive,inactive,inactive,
O=C(OCc1ccccc1)c1ccccc1O,,inactive,inactive,inactive,inactive,inactive,
